Measurements: ChEMBL document CHEMBL4138199, “Microwave-promoted facile access to 4-aminoquinoline-phthalimides: Synthesis and anti-plasmodial evaluation” (Eur J Med Chem, 2018)

Columns and labels:
[1] = tested on: Plasmodium falciparum; assay: Antiplasmodial activity against ring-stage of chloroquine-resistant/mefloquine-sensitive Plasmodium falciparum W2 assessed as parasite growth inhibition after 48 hrs by YOYO-1 dye-based flow cytometric method; assay type: functional, organism-based; details: W2, 48 h
In short: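 Parasites grown in RPMI-1640 with 10% human serum and synchronized with 5% D-sorbitol. Ring-stage cultures exposed 48 h to graded compound levels (DMSO ≤0.1%), then fixed 48 h in 1% formaldehyde/PBS pH 7.4 at room temperature. Stained with 1 nM YOYO-1 in 0.1% Triton X-100/PBS; parasitemia by flow cytometry. IC50 from non-linear fit of % control parasitemia, duplicate experiments.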

[2] = tested on: J774; assay: Cytotoxicity against mouse J774 cells assessed as decrease in cell survival after 24 hrs by fluorimetric method; assay type: cell-based; details: J774, 24 h
In short: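 J774 murine macrophages grown in DMEM with 10% de-complemented fetal calf serum under 5% CO2. Fluorescence read at 540 nm excitation and 590 nm emission. Percent survival is compound-well fluorescence divided by that of control wells with cells in a DMSO dilution series (1% to 0.03125% v/v).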

[3] = Selectivity index, ratio of IC50 for mouse J774 cells to IC50 for ring-stage of chloroquine-resistant/mefloquine-sensitive Plasmodium falciparum W2; assay type: toxicity; details: read-out: Ratio IC50

Row | Compound | IC50 [1] [nM] | IC50 [2] [nM] | selectivity ratio [3]
1 | O=C1c2ccccc2C(=O)N1CCCCCCNc1ccnc2cc(Cl)ccc12 | 110 | 14300 | 130
2 | O=C1c2c(Br)c(Br)c(Br)c(Br)c2C(=O)N1CCCCCCNc1ccnc2cc(Cl)ccc12 | 100 | 29100 | 291
3 | O=C1c2c(Cl)c(Cl)c(Cl)c(Cl)c2C(=O)N1CCCCCCNc1ccnc2cc(Cl)ccc12 | 460 | – | –
4 | O=C1c2cccc(F)c2C(=O)N1CCCCNc1ccnc2cc(Cl)ccc12 | 640 | – | –
5 | O=C1c2cccc(F)c2C(=O)N1CCNc1ccnc2cc(Cl)ccc12 | 4730 | – | –
6 | O=C1c2cccc(F)c2C(=O)N1CCCCCCNc1ccnc2cc(Cl)ccc12 | 240 | – | –
7 | O=C1c2cccc(F)c2C(=O)N1CCCNc1ccnc2cc(Cl)ccc12 | 3960 | – | –
8 | O=C1c2ccccc2C(=O)N1CCCCNc1ccnc2cc(Cl)ccc12 | 370 | – | –
9 | O=C1c2ccc(F)cc2C(=O)N1CCCCNc1ccnc2cc(Cl)ccc12 | 420 | – | –
10 | O=C1c2c(Cl)c(Cl)c(Cl)c(Cl)c2C(=O)N1CCCNc1ccnc2cc(Cl)ccc12 | 570 | – | –
11 | O=C1c2cccc(F)c2C(=O)N1CCCCCCCCNc1ccnc2cc(Cl)ccc12 | 120 | 28200 | 235
12 | O=C1c2ccc(F)cc2C(=O)N1CCCCCCCCNc1ccnc2cc(Cl)ccc12 | 170 | – | –
13 | O=C1c2cccc([N+](=O)[O-])c2C(=O)N1CCNc1ccnc2cc(Cl)ccc12 | 7550 | – | –
14 | O=C1c2ccccc2C(=O)N1CCCNc1ccnc2cc(Cl)ccc12 | 1510 | – | –
15 | O=C1c2c(Cl)c(Cl)c(Cl)c(Cl)c2C(=O)N1CCNc1ccnc2cc(Cl)ccc12 | 210 | – | –
16 | O=C1c2ccc(F)cc2C(=O)N1CCCCCCNc1ccnc2cc(Cl)ccc12 | 120 | 15200 | 126
17 | O=C1c2cccc([N+](=O)[O-])c2C(=O)N1CCCCCCNc1ccnc2cc(Cl)ccc12 | 150 | – | –
18 | O=C1c2c(Br)c(Br)c(Br)c(Br)c2C(=O)N1CCCNc1ccnc2cc(Cl)ccc12 | 3760 | – | –
19 | O=C1c2c(Br)c(Br)c(Br)c(Br)c2C(=O)N1CCCCNc1ccnc2cc(Cl)ccc12 | 190 | – | –
20 | C[C@@H]1CC[C@H]2[C@@H](C)C(=O)O[C@@H]3O[C@@]4(C)CC[C@@H]1[C@]32OO4 [ARTEMISININ] | 7 | – | –
21 | O=C1c2ccccc2C(=O)N1CCNc1ccnc2cc(Cl)ccc12 | 1110 | – | –
22 | O=C1c2ccccc2C(=O)N1CCCCCCCCNc1ccnc2cc(Cl)ccc12 | 140 | – | –
23 | O=C1c2c(Cl)c(Cl)c(Cl)c(Cl)c2C(=O)N1CCCCNc1ccnc2cc(Cl)ccc12 | 270 | – | –
24 | O=C1c2c(Br)c(Br)c(Br)c(Br)c2C(=O)N1CCNc1ccnc2cc(Cl)ccc12 | 400 | – | –
25 | O=C1c2ccc(F)cc2C(=O)N1CCCNc1ccnc2cc(Cl)ccc12 | 1190 | – | –
26 | O=C1c2ccc(F)cc2C(=O)N1CCNc1ccnc2cc(Cl)ccc12 | 4560 | – | –
